Screening data (PubChem BioAssay)
Sampled rows, rich in hits. Any-hit rate of the full collection: about 9.2%.
ERb coact inh – ER-beta (human) coactivator binding inhibition. Q92731. TR-FRET ER-beta LBD / SRC1-Cy5 peptide binding; receptor agonist-loaded with 1 µM estradiol. inhibition, % at 25.6 µM. actives 1.3% (n = 86,000). AID 633;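 active = compounds whose percent inhibition of the receptor-coactivator binding signal exceeds about 50% in the single-dose screen, limit read from the data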;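 note: 0% = receptor plus peptide wells without compound and 100% = peptide-only wells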
HUVEC prolif 384 – inhibitors of human endothelial cell proliferation; viability, % at 10 µM (by protocol); HUVEC proliferation, CellTiter-Glo luminescence, 72 h; active compounds read low; actives 1.1% (n = 86,000);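 active = viability at or below 30%; inactive = viability above 30%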;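 note: 100% = median luminescence of DMSO-only cell control wells on each plate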
ERa SRC1 inh – blocks coactivator binding to human estrogen receptor alpha; TR-FRET ER-alpha LBD / SRC-1 peptide, estradiol-bound; inhibition, % at 25.6 µM; actives 1.7% (n = 86,000); AID 629; in the data active = inhibition above about 50%;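 note: 0% = receptor plus peptide control and 100% = peptide only without receptor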
ERa SRC1 pot – ER-alpha (human) coactivator binding potentiation | P03372 | TR-FRET ERalpha-LBD/SRC-Cy5 coactivator binding, 2 h; 100 = basal binding, no effect | coactivator binding (% of control), % at 25.6 µM | actives 1.3% (n = 86,000); in the data active = activity above about 200%;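 note: binding measured in presence of low estradiol as agonist stimulus; 0% = peptide alone without receptor and 100% = receptor with peptide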
Lung fibro prol – blocks proliferation of human lung fibroblasts. LL 47 human lung fibroblast viability, ATP luminescence; active compounds read low. viability, % at 10 µM. actives 1.1% (n = 85,000). AID 719;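 active = viability at or below 50% in the single dose screen; inactive = viability above 50%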;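 note: compound exposure lasted 72 h before the ATP readout; 100% = median luminescence of untreated cell-only wells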
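Times – overnight cell rest, 72 h compound treatment at 37 °C · Test system – human lung fibroblast line LL 47, low passage · Amount – 1,150 cells in each well · Controls – cell-only wells, no compound · Doses – 0.1% DMSO in all compound wells · Measured by – CellTiter-Glo luminescence · Buffer or medium – IMEM plus 15% FBS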
H69AR inhibit – blocks growth of human H69AR lung tumor cells; H69AR lung tumor viability, ATP luminescence, 72 h; active compounds read low; viability, % at 10 µM; actives 6% (n = 85,000); AID 598;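 active = viability at or below 40%; inactive = viability above 40%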;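 note: multidrug resistant small cell line overexpressing MRP-1 efflux transporter; 100% = mean luminescence of untreated control wells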
Numbers without * were called inactive; / = no result shown; [ ] = another dose, or the depositor's remark.

SMILES	ERb coact inh	HUVEC prolif 384	ERa SRC1 inh	ERa SRC1 pot	Lung fibro prol	H69AR inhibit
COc1ccccc1CCn1cnc2c3cc(C)ccc3n(C)c2c1=O	2.1	84.5	3.6	110.8	106.2	63.4
CCN(CC)S(=O)(=O)c1ccc(-c2nnc(SCc3nnc(-c4ccccc4)o3)o2)cc1	-0.1	53.0	-1.2	114.8	69.2	20.1*
Cc1ccc(-c2nc3ccccc3n2C)o1	-6.8	99.1	-8.2	109.0	93.0	77.4
O=C(Cn1c(=O)oc2cc(S(=O)(=O)N3CCCC3)ccc21)N1CCN(c2ccccn2)CC1	5.2	89.1	0.6	111.2	99.5	97.1
Cc1ccc(-c2noc(CN(C(=O)C34CC5CC(CC(C5)C3)C4)C(C)C)n2)cc1	5.4	94.2	6.2	102.5	95.3	72.6
Cc1[nH]nc(-c2ccc(O)cc2O)c1Oc1ccccc1	-4.0	80.7	0.4	130.4	85.2	36.0*
O=C(OCN1C(=O)c2ccccc2C1=O)C1CCCCC1	0.9	94.8	-8.5	106.3	107.4	95.6
CC(C)CCOCC(=O)Nc1cccc(C(=O)O)c1	0.7	98.7	-0.1	128.5	101.9	90.2
CC(=O)OCCCN1c2ccccc2Nc2nnc(-c3ccccc3)cc21	7.2	66.7	-3.8	90.3	88.4	39.4*
O=c1oc2ccccc2c(Nc2ccc3ccccc3c2)c1[N+](=O)[O-]	17.9	58.8	70.9*[fluorescence artefact?]	53.6	90.5	18.9*
Cc1cccc(C(=O)Nc2cccc(C(=O)N3CCOCC3)c2)c1	3.0	89.3	6.7	238.6*	100.1	89.5
CCCCCn1c(N2CCC(Cc3ccccc3)CC2)nc2c1c(=O)[nH]c(=O)n2C	-12.9	7.5*	37.1	62.8	93.1	19.6*
O=C1CCCN1c1ccc(S(=O)(=O)NCCOc2ccccc2)cc1	26.4	114.2	21.6	99.8	103.4	102.5
c1ccc(Nc2nc(-c3cccnc3)cs2)nc1	-14.7	91.5	-54.1	103.9	97.6	93.8
Clc1ccc(-n2nnnc2-c2ccccc2)cc1Cl	-4.9	92.1	-1.3	120.0	98.4	98.4
Cn1c(-c2ccccc2)cc2c3no[n+]([O-])c3ccc21	6.8	13.6*	1.1	108.2	26.3*	19.1*
CCCn1c(SCC(=O)NCc2ccccc2)nnc1-c1ccncc1	3.6	95.0	-0.5	94.9	103.7	95.0
O=C(COc1ccccc1)Nc1ccc2c(c1)nc1n2CCOC1	-6.0	87.3	10.1	125.5	105.2	97.3
CCOc1ccc(C2c3c(oc4ccccc4c3=O)C(=O)N2c2ccccn2)cc1OC (configuration not stated)	16.9	105.2	0.1	82.6	94.8	82.2
Cc1ccc(Cl)cc1N1CCN(C(=O)c2cn(C)c(=O)c3c2c2ccccc2n3C)CC1	4.5	33.3	14.6	86.6	55.4	3.4*
CCCn1c(C)nc2c(c1=O)c1nc3ccccc3nc1n2CCC1=CCCCC1	21.9	73.3	30.7	170.3	85.5	12.8*
Nc1nc(N2CCOCC2)cc(=O)[nH]1	8.0	97.5	-3.4	121.2	95.9	82.4
COc1cccc(CNC(=O)Cc2c(C(=O)O)[nH]c3ccccc23)c1	14.5	101.6	-3.4	111.4	101.9	105.7
C#CCN1C(=O)C(O)(CC(=O)c2ccc(OC)c(OC)c2)c2ccccc21 (configuration not stated)	-10.0	101.8	-7.8	102.3	97.7	40.9
CCCCNC(=O)C(Cc1ccccc1)NS(=O)(=O)c1ccc2c(c1)c(=O)n(C)c(=O)n2C (configuration not stated)	12.3	108.5	85.5*[fluorescence artefact?]	122.3	92.2	93.7
COc1cc(C(=O)Nc2nccs2)ccc1OCc1c(C)noc1C	-1.9	96.6	-6.6	94.7	99.4	83.6
COCCNC(=O)C(c1ccccc1C)N(C(=O)Cn1nnc2ccccc21)c1cccnc1 (configuration not stated)	3.7	90.0	-2.4	94.6	96.2	91.9
